Data taken from ChEMBL document CHEMBL4265954, “Discovery of potent liver-selective stearoyl-CoA desaturase-1 (SCD1) inhibitors, thiazole-4-acetic acid derivatives, for the treatment of diabetes, hepatic steatosis, and obesity” (Eur J Med Chem, 2018).

Each compound was assayed on Mus musculus (assay: Ex vivo inhibition of SCD1 in C57BL/6J mouse liver assessed as residual activity at 10 mg/kg, po treated for 24 hrs followed by incubation with [14C]stearoyl-CoA substrate for 10 mins by TLC assay relative to control).
Assay type: functional
Method in brief: (§1)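 Male 6-week-old C57BL/6J mice dosed orally as a suspension in 0.5% methylcellulose. Liver or eyelid was taken 6 or 24 h later and homogenized in 100 mM Tris-HCl pH 7.4 with 0.25 M sucrose. S9 was obtained at 10,000 × g, 4 °C. S9 was incubated with [14C]stearoyl-CoA, NADH, MgCl2 and cytochrome b5 at room temperature, 10 min for liver and 30 min for eyelid. Lipids were saponified and run on AgNO3 TLC to quantify stearate and oleate. Result is % of vehicle control.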

Compound | Activity [%]
CCCCCCCCc1ccccc1NCc1ccc(C(=O)Nc2nc(CC(=O)O)cs2)s1 | 11
O=C(Nc1nc(CCO)cs1)c1ccc(CNc2ccccc2C(F)(F)F)s1 | 27
O=C(Nc1nc(CCO)cs1)c1ccc(CNc2ccccc2Cl)cc1 | 66
O=C(Nc1nc(CO)cs1)c1ccc(CNc2ccccc2C(F)(F)F)cc1 | 53
O=C(O)Cc1csc(NC(=O)c2ccc(CNc3ccccc3Cc3ccccc3)cc2)n1 | 53
CCCCCCc1ccccc1NCc1ccc(C(=O)Nc2nc(CC(=O)O)cs2)s1 | 13
O=C(O)Cc1csc(NC(=O)c2ccc(CNc3ccccc3Cc3ccccc3)s2)n1 | 20
CCCCCCCCc1ccccc1NCc1ccc(C(=O)Nc2nc(CC(=O)O)cs2)cc1 | 74
CCCCCCc1ccccc1NCc1ccc(C(=O)Nc2nc(CCO)cs2)s1 | 12
CC(C)CCc1ccccc1NCc1ccc(C(=O)Nc2nc(CC(=O)O)cs2)s1 | 34

What follows are compounds tested on Mus musculus (assay: Ex vivo inhibition of SCD1 in C57BL/6J mouse liver assessed as residual activity at 1 mg/kg, po treated for 6 hrs followed by incubation with [14C]stearoyl-CoA substrate for 10 mins by TLC assay relative to control).
Assay type: functional
Method in brief: as §1

Compound | Activity [%]
CCCCCCCCc1ccccc1NCc1ccc(C(=O)Nc2nc(CC(=O)O)cs2)s1 | 7
O=C(Nc1nc(CCO)cs1)c1ccc(CNc2ccccc2C(F)(F)F)s1 | 10
O=C(Nc1nc(CCO)cs1)c1ccc(CNc2ccccc2Cl)cc1 | 29
CCCCc1ccccc1NCc1ccc(C(=O)Nc2nc(CCO)cs2)cc1 | 61
O=C(Nc1nc(CO)cs1)c1ccc(CNc2ccccc2Cl)cc1 | 12
O=C(Nc1nc(CO)cs1)c1ccc(CNc2ccccc2C(F)(F)F)cc1 | 20
O=C(Nc1nc(CCCO)cs1)c1ccc(CNc2ccccc2C(F)(F)F)cc1 | 64
O=C(Nc1nc(CO)cs1)c1ccc(CNc2ccccc2C(F)(F)F)s1 | 9
O=C(Nc1nc(CCO)cs1)c1ccc(CNc2ccccc2C(F)(F)F)cc1 | 33
O=C(O)Cc1csc(NC(=O)c2ccc(CNc3ccccc3Cc3ccccc3)cc2)n1 | 18
CCCCCCc1ccccc1NCc1ccc(C(=O)Nc2nc(CC(=O)O)cs2)s1 | 12
O=C(O)Cc1csc(NC(=O)c2ccc(CNc3ccccc3-c3ccccc3)cc2)n1 | 74
CCCCc1ccccc1NCc1ccc(C(=O)Nc2nc(CO)cs2)cc1 | 10
O=C(O)Cc1csc(NC(=O)c2ccc(CNc3ccccc3Cc3ccccc3)s2)n1 | 22
O=C(O)Cc1csc(NC(=O)c2ccc(CNc3ccccc3Cl)cc2)n1 | 72
O=C(O)Cc1csc(NC(=O)c2ccc(CNc3ccccc3C(F)(F)F)cc2)n1 | 98
CCCCCCCCc1ccccc1NCc1ccc(C(=O)Nc2nc(CC(=O)O)cs2)cc1 | 15
CC(C)CCc1ccccc1NCc1ccc(C(=O)Nc2nc(CC(=O)O)cs2)cc1 | 19
CCCCCCc1ccccc1NCc1ccc(C(=O)Nc2nc(CCO)cs2)s1 | 12
CC(C)CCc1ccccc1NCc1ccc(C(=O)Nc2nc(CC(=O)O)cs2)s1 | 19
CC(C)CCc1ccccc1NCc1ccc(C(=O)Nc2nc(CCO)cs2)cc1 | 26
CCCCc1ccccc1NCc1ccc(C(=O)Nc2nc(CC(=O)O)cs2)cc1 | 76
CCCCCCc1ccccc1NCc1ccc(C(=O)Nc2nc(CC(=O)O)cs2)cc1 | 31
O=C(O)Cc1csc(NC(=O)c2ccc(CNc3ccccc3C(F)(F)F)s2)n1 | 51

These compounds were tested against T1, Stearoyl-CoA desaturase (Homo sapiens, UniProt O00767) (assay: Inhibition of recombinant human SCD1 expressed in baculovirus expression system assessed as reduction in [3H]H2O production using stearoyl [9,10-3H]CoA as substrate in presence of NADH incubated for 30 mins by scintillation counting method).
T1 sequence (O00767 whole entry): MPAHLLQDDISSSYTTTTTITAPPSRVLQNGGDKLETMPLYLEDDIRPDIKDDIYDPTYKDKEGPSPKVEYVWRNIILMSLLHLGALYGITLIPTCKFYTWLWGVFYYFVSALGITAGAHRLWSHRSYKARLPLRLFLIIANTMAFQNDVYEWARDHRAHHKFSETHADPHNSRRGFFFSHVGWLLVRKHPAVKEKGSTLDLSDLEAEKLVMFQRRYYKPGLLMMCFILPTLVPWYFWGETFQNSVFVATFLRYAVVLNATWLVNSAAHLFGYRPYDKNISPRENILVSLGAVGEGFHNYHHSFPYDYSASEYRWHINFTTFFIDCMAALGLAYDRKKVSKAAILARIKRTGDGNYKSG
Method in brief: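 Desaturation of [9,10-3H]stearoyl-CoA measured as released [3H]H2O. Water was separated from charcoal-adsorbed substrate by filtration and counted by scintillation. Remaining activity = (compound − background)/(control − background). DMSO wells served as control and pre-stopped wells as background. IC50 was interpolated from the two points bracketing 50%.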

Compound | IC50 [nM]
CCCCCCCCc1ccccc1NCc1ccc(C(=O)Nc2nc(CC(=O)O)cs2)s1 | 17
O=C(Nc1nc(CCO)cs1)c1ccc(CNc2ccccc2C(F)(F)F)s1 | 3.9
O=C(Nc1nc(CCO)cs1)c1ccc(CNc2ccccc2Cl)cc1 | 6.4
CCCCc1ccccc1NCc1ccc(C(=O)Nc2nc(CCO)cs2)cc1 | 3
CCCc1ccccc1NCc1ccc(C(=O)Nc2nc(C)cs2)cc1 | 8.9
O=C(Nc1ncc(CCO)s1)c1ccc(CNc2ccccc2C(F)(F)F)cc1 | 3.8
O=C(Nc1ncc(C(=O)O)s1)c1ccc(CNc2ccccc2C(F)(F)F)cc1 | 8.1
O=C(O)CCc1cnc(NC(=O)c2ccc(CNc3ccccc3C(F)(F)F)cc2)s1 | 570
O=C(Nc1nc(CO)cs1)c1ccc(CNc2ccccc2Cl)cc1 | 4.3
Cc1csc(NC(=O)c2ccc(CNc3ccccc3C)nc2)n1 | 310
Cc1csc(NC(=O)c2ccc(CNc3ccccc3C)cn2)n1 | 46
Cc1csc(NC(=O)c2ccc(COc3ccccc3Cl)cc2)n1 | 150
Cc1csc(NC(=O)c2ccc(CNc3ccccc3C(F)(F)F)s2)n1 | 9.7
O=C(O)Cc1cnc(NC(=O)c2ccc(CNc3ccccc3C(F)(F)F)cc2)s1 | 58
O=C(Nc1nc(CCCO)c(CCO)s1)c1ccc(CNc2ccccc2C(F)(F)F)cc1 | 31
O=C(Nc1nc(CO)cs1)c1ccc(CNc2ccccc2C(F)(F)F)cc1 | 3.8
O=C(Nc1nc(CCCO)cs1)c1ccc(CNc2ccccc2C(F)(F)F)cc1 | 5.2
Cc1csc(NC(=O)c2ccc(CNc3ccccc3)cc2)n1 | 95
Cc1csc(NC(=O)c2ccc(CNc3ccccc3C(F)(F)F)cc2)n1 | 4.1
O=C(Nc1nc(CO)cs1)c1ccc(CNc2ccccc2C(F)(F)F)s1 | 5.1
Cc1csc(NC(=O)N2CCC(CNc3ccccc3C(F)(F)F)CC2)n1 | 30
O=C(Nc1nc(CCO)cs1)c1ccc(CNc2ccccc2C(F)(F)F)cc1 | 4.2
O=C(O)Cc1csc(NC(=O)c2ccc(CNc3ccccc3Cc3ccccc3)cc2)n1 | 5.5
CCCCCCc1ccccc1NCc1ccc(C(=O)Nc2nc(CC(=O)O)cs2)s1 | 4.8

Compound | IC50 [nM]
O=C(O)CCc1csc(NC(=O)c2ccc(CNc3ccccc3C(F)(F)F)cc2)n1 | 6.3
O=C(Nc1ncc(CCCO)s1)c1ccc(CNc2ccccc2C(F)(F)F)cc1 | 260
O=C(O)Cc1csc(NC(=O)c2ccc(CNc3ccccc3-c3ccccc3)cc2)n1 | 8.7
CCCCc1ccccc1NCc1ccc(C(=O)Nc2nc(CO)cs2)cc1 | 3.2
O=C(O)Cc1csc(NC(=O)c2ccc(CNc3ccccc3Cc3ccccc3)s2)n1 | 7.5
Cc1csc(NC(=O)c2ccc(CNc3ccc(Cl)cc3)cc2)n1 | 760
O=C(O)Cc1csc(NC(=O)c2ccc(CNc3ccccc3Cl)cc2)n1 | 13
O=C(Nc1nc(CO)c(C(=O)O)s1)c1ccc(CNc2ccccc2C(F)(F)F)cc1 | 22
Cc1ccccc1NCc1ccc(C(=O)Nc2nc(CC(=O)O)cs2)cc1 | 14
O=C(O)Cc1csc(NC(=O)c2ccc(CNc3ccccc3C(F)(F)F)cc2)n1 | 5.1
Cc1csc(NC(=O)c2ccc(CNc3cccc(Cl)c3)cc2)n1 | 18
Cc1csc(NC(=O)c2ccc(CNc3ccccc3Cl)cc2)n1 | 9.2
Cc1csc(NC(=O)c2ccc(CNc3ccccc3C(=O)O)cc2)n1 | 3600
CCCCCCCCc1ccccc1NCc1ccc(C(=O)Nc2nc(CC(=O)O)cs2)cc1 | 4.5
Cc1ccccc1NCc1ccc(C(=O)Nc2nc(C(=O)O)cs2)cc1 | > 10000
CC(C)CCc1ccccc1NCc1ccc(C(=O)Nc2nc(CC(=O)O)cs2)cc1 | 4.8
CCCCCCc1ccccc1NCc1ccc(C(=O)Nc2nc(CCO)cs2)s1 | 4.5
O=C(Nc1ncc(CO)s1)c1ccc(CNc2ccccc2C(F)(F)F)cc1 | 2.8
CC(C)CCc1ccccc1NCc1ccc(C(=O)Nc2nc(CC(=O)O)cs2)s1 | 6.7
CC(C)CCc1ccccc1NCc1ccc(C(=O)Nc2nc(CCO)cs2)cc1 | 5.3
CCCCc1ccccc1NCc1ccc(C(=O)Nc2nc(CC(=O)O)cs2)cc1 | 5.5
CCCCCCc1ccccc1NCc1ccc(C(=O)Nc2nc(CC(=O)O)cs2)cc1 | 3
O=C(O)Cc1csc(NC(=O)c2ccc(CNc3ccccc3C(F)(F)F)s2)n1 | 9
O=C(O)CCCc1csc(NC(=O)c2ccc(CNc3ccccc3C(F)(F)F)cc2)n1 | 2700

These compounds were tested on Mus musculus (assay: Ex vivo inhibition of SCD1 in C57BL/6J mouse eyelid assessed as residual activity at 100 mg/kg, po treated for 24 hrs followed by incubation with [14C]stearoyl-CoA substrate for 30 mins by TLC assay relative to control).
Assay type: organism-based
Method in brief: as §1

Compound | Activity [%]
CCCCCCCCc1ccccc1NCc1ccc(C(=O)Nc2nc(CC(=O)O)cs2)s1 | 8
O=C(Nc1nc(CCO)cs1)c1ccc(CNc2ccccc2C(F)(F)F)s1 | 8
O=C(Nc1nc(CCO)cs1)c1ccc(CNc2ccccc2Cl)cc1 | 35
O=C(Nc1nc(CO)cs1)c1ccc(CNc2ccccc2C(F)(F)F)cc1 | 0
O=C(O)Cc1csc(NC(=O)c2ccc(CNc3ccccc3Cc3ccccc3)cc2)n1 | 100
CCCCCCc1ccccc1NCc1ccc(C(=O)Nc2nc(CC(=O)O)cs2)s1 | 52
O=C(O)Cc1csc(NC(=O)c2ccc(CNc3ccccc3Cc3ccccc3)s2)n1 | 76
CCCCCCCCc1ccccc1NCc1ccc(C(=O)Nc2nc(CC(=O)O)cs2)cc1 | 71
CCCCCCc1ccccc1NCc1ccc(C(=O)Nc2nc(CCO)cs2)s1 | 4
CC(C)CCc1ccccc1NCc1ccc(C(=O)Nc2nc(CC(=O)O)cs2)s1 | 84

Each compound was assayed on Mus musculus (assay: Ex vivo inhibition of SCD1 in C57BL/6J mouse eyelid assessed as residual activity at 1 mg/kg, po treated for 6 hrs followed by incubation with [14C]stearoyl-CoA substrate for 30 mins by TLC assay relative to control).
Assay type: organism-based
Method in brief: as §1

Compound | Activity [%]
CCCCCCCCc1ccccc1NCc1ccc(C(=O)Nc2nc(CC(=O)O)cs2)s1 | 77
O=C(Nc1nc(CCO)cs1)c1ccc(CNc2ccccc2C(F)(F)F)s1 | 171
O=C(Nc1nc(CCO)cs1)c1ccc(CNc2ccccc2Cl)cc1 | 74
CCCCc1ccccc1NCc1ccc(C(=O)Nc2nc(CCO)cs2)cc1 | 94
O=C(Nc1nc(CO)cs1)c1ccc(CNc2ccccc2Cl)cc1 | 37
O=C(Nc1nc(CO)cs1)c1ccc(CNc2ccccc2C(F)(F)F)cc1 | 73
O=C(Nc1nc(CCCO)cs1)c1ccc(CNc2ccccc2C(F)(F)F)cc1 | 75
O=C(Nc1nc(CO)cs1)c1ccc(CNc2ccccc2C(F)(F)F)s1 | 33
O=C(Nc1nc(CCO)cs1)c1ccc(CNc2ccccc2C(F)(F)F)cc1 | 136
O=C(O)Cc1csc(NC(=O)c2ccc(CNc3ccccc3Cc3ccccc3)cc2)n1 | 76
CCCCCCc1ccccc1NCc1ccc(C(=O)Nc2nc(CC(=O)O)cs2)s1 | 88
O=C(O)Cc1csc(NC(=O)c2ccc(CNc3ccccc3-c3ccccc3)cc2)n1 | 187
CCCCc1ccccc1NCc1ccc(C(=O)Nc2nc(CO)cs2)cc1 | 29
O=C(O)Cc1csc(NC(=O)c2ccc(CNc3ccccc3Cc3ccccc3)s2)n1 | 128
O=C(O)Cc1csc(NC(=O)c2ccc(CNc3ccccc3Cl)cc2)n1 | 132
O=C(O)Cc1csc(NC(=O)c2ccc(CNc3ccccc3C(F)(F)F)cc2)n1 | 107
CCCCCCCCc1ccccc1NCc1ccc(C(=O)Nc2nc(CC(=O)O)cs2)cc1 | 127
CC(C)CCc1ccccc1NCc1ccc(C(=O)Nc2nc(CC(=O)O)cs2)cc1 | 68
CCCCCCc1ccccc1NCc1ccc(C(=O)Nc2nc(CCO)cs2)s1 | 104
CC(C)CCc1ccccc1NCc1ccc(C(=O)Nc2nc(CC(=O)O)cs2)s1 | 160
CC(C)CCc1ccccc1NCc1ccc(C(=O)Nc2nc(CCO)cs2)cc1 | 63
CCCCc1ccccc1NCc1ccc(C(=O)Nc2nc(CC(=O)O)cs2)cc1 | 74
CCCCCCc1ccccc1NCc1ccc(C(=O)Nc2nc(CC(=O)O)cs2)cc1 | 119
O=C(O)Cc1csc(NC(=O)c2ccc(CNc3ccccc3C(F)(F)F)s2)n1 | 124
